pIC50: −log10 of the molar value.
The compounds below were run against T1, Substance-K receptor (Homo sapiens, UniProt P21452) (assay: Binding affinity was determined by measuring the inhibition of 125 I-NKA binding to transfected CHO cells expressing human recombinant Tachykinin receptor 2).
T1 sequence (P21452 whole entry): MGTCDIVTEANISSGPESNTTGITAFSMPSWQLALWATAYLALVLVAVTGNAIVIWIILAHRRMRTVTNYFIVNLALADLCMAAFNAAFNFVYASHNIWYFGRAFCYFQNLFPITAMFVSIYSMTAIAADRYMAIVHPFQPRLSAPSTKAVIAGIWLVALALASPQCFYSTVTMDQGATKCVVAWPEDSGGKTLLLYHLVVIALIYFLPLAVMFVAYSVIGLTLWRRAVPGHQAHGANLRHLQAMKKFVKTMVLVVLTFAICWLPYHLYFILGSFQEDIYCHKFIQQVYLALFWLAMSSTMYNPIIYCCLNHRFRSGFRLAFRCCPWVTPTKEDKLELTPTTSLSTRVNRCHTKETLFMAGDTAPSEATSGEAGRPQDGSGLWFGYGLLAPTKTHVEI
Format: cell-based
Procedure, shortened: (§1)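 Whole hNK2-transfected CHO cells (3 × 10⁵ per well) incubated 20 min at room temperature in 20 mM HEPES pH 7.4 with 2 mM MnSO₄ and 6 mM MgCl₂, 0.05 nM ¹²⁵I-NKA and varying test concentrations. Nonspecific binding defined with 50 nM NKA. Free ligand removed by rapid filtration, four ice-cold Tricine washes, filter-bound radioactivity by scintillation counting; triplicate samples.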
`COc1cc(C(=O)Nc2cc(C(=O)NC3CCCCC3)ccc2-c2ccc(Cl)cc2)cc(OC)c1OC` was tested, and the pIC50 was 7.52. For `CN(C)CCCNC(=O)c1ccc(-c2ccc(Cl)cc2)c(N(C)C(=O)c2cc(C(F)(F)F)cc(C(F)(F)F)c2)c1`, the pIC50 was 6.97. For `COc1cc(C(=O)Nc2cc(C(=O)NC3CCCCNC3=O)ccc2-c2ccc(Cl)cc2)cc(OC)c1OC` (centres undefined), the pIC50 was < 6.00. With `CN(O)C(=O)c1ccc(-c2ccc(Cl)cc2)c(N(C)C(=O)c2cc(C(F)(F)F)cc(C(F)(F)F)c2)c1` the pIC50 was < 6.00. `CN(C)C(=O)c1ccc(-c2ccc(Cl)cc2)c(N(C)C(=O)c2cc(C(F)(F)F)cc(C(F)(F)F)c2)c1` was tested, and the pIC50 was 6.30. `CN(C(=O)c1cc(C(F)(F)F)cc(C(F)(F)F)c1)c1cc(C(=O)NC2CCCCC2)ccc1-c1ccc(Cl)cc1` was tested, and the pIC50 was 7.29. Compound `COc1cc(C(=O)N(C)c2cc(C(=O)N[C@@H]3CCCCNC3=O)ccc2-c2ccc(Cl)cc2)cc(OC)c1OC` has a pIC50 of 6.79.

The compounds below were run against T1, Substance-K receptor (assay: Binding affinity by measuring the inhibition of 125 I-NKA binding to transfected CHO cells expressing human recombinant Tachykinin receptor 2).
Format: cell-based
Procedure, shortened: as §1
`CN(C(=O)c1ccccc1)c1cc(C(=O)NC2CCCCC2)ccc1-c1ccc(F)cc1` was tested, and the pIC50 was < 6.00. Compound `CN(C(=O)c1cc(C(F)(F)F)cc(C(F)(F)F)c1)c1cc(C(=O)N[C@@H]2CCCCNC2=O)ccc1-c1ccc(F)cc1` has a pIC50 of 7.55. Compound `CN(C(=O)c1cc(C(F)(F)F)cc(C(F)(F)F)c1)c1cc(C(=O)NC2CCCCNC2=O)ccc1-c1ccccc1` (centres undefined) has a pIC50 of 6.25. Work on `Cc1ccc(-c2ccc(C(=O)N[C@@H]3CCCCNC3=O)cc2N(C)C(=O)c2cc(C(F)(F)F)cc(C(F)(F)F)c2)cc1` yielded a pIC50 of 6.74. For `CN(C(=O)c1cc(C(F)(F)F)cc(C(F)(F)F)c1)c1cc(C(=O)N[C@@H]2CCCCNC2=O)ccc1-c1ccc(Cl)c(Cl)c1`, the pIC50 was 7.37. For `CN(C(=O)c1cc(C(F)(F)F)cc(C(F)(F)F)c1)c1cc(C(=O)NC2CCCCC2)ccc1-c1ccc(F)cc1`, the pIC50 was 6.77. In the case of `CN(C(=O)c1cc(C(F)(F)F)cc(C(F)(F)F)c1)c1cc(C(=O)N[C@@H]2CCCCNC2=O)ccc1-c1ccc(Cl)cc1`, the pIC50 was 7.15.
